Measured values reported in ChEMBL document CHEMBL1287642, “Synthesis, antiviral activity and cytotoxicity evaluation of Schiff bases of some 2-phenyl quinazoline-4(3)H-ones” (Eur J Med Chem, 2010).
≈ marks a conversion by molar mass, not a printed value.

Assays:
Human respirovirus 3 = assay: Antiviral activity against Para influenza-3 virus infected in african green monkey Vero cells assessed as protection against virus-induced cytopathogenicity after 2 days; format: functional, organism-based; conditions: Human respirovirus 3, Vero, 48 h
[1] = system: Mammalian orthoreovirus 1; assay: Antiviral activity against Reovirus-1 infected in african green monkey Vero cells assessed as protection against virus-induced cytopathogenicity after 2 days; format: functional, organism-based; conditions: Mammalian orthoreovirus 1, Vero, 48 h
[2] = Cytotoxicity against human HEL cells assessed as minimum concentration required to cause microscopically detectable alteration after 2 days; format: cell-based; conditions: read-out: Activity
Influenza B virus [3] = assay: Antiviral activity against influenza B virus infected in MDCK cells assessed as protection against virus-induced cytopathogenicity at 100 ug/ml after 2 days; format: functional, organism-based
Outline: (§1)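 Infected MDCK cells were treated. […] N.A. means not active at the highest concentration tested or at a subtoxic concentration.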

Influenza A virus [4] = assay: Antiviral activity against Influenza A virus H3N2 infected in MDCK cells assessed as protection against virus-induced cytopathogenicity at 100 ug/ml after 2 days; format: functional, organism-based; outline: as §1
Human alphaherpesvirus 1 [5] = assay: Antiviral activity against acyclovir-resistant TK deficient Herpes simplex virus-1 KOS infected in human HEL cells assessed as protection against virus-induced cytopathogenicity after 2 days; format: functional, organism-based; conditions: Human alphaherpesvirus 1, KOS, 48 h
Influenza A virus [6] = assay: Antiviral activity against Influenza A virus H3N2 infected in MDCK cells assessed as cell viability at 100 ug/ml after 2 days by MTS assay; format: functional, organism-based
[7] = Cytotoxicity against african green monkey Vero cells assessed as minimum concentration required to cause microscopically detectable alteration after 2 days; format: cell-based; conditions: chlorocebus sabaeus, read-out: Activity
[8] = Cytotoxicity against human HeLa cells assessed as minimum concentration required to cause microscopically detectable alteration after 2 days; format: cell-based; conditions: read-out: Activity
Influenza B virus [9] = assay: Antiviral activity against influenza B virus infected in MDCK cells assessed as cell viability at 100 ug/ml after 2 days by MTS assay; format: functional, organism-based
Influenza A virus [10] = assay: Antiviral activity against influenza A virus H1N1 infected in MDCK cells assessed as cell viability at 100 ug/ml after 2 days by MTS assay; format: functional, organism-based
Felid alphaherpesvirus 1 = assay: Antiviral activity against Feline herpes virus infected in cat CRFK cells assessed as protection against virus-induced cytopathogenicity after 2 days by MTS assay; format: functional, organism-based; conditions: Felid alphaherpesvirus 1, CRFK, 48 h
[11] = system: Vesicular stomatitis virus; assay: Antiviral activity against Vesicular stomatitis virus infected in human HeLa cells assessed as protection against virus-induced cytopathogenicity after 2 days; format: functional, organism-based; conditions: 48 h
Coxsackievirus B4 [12] = assay: Antiviral activity against Coxsackie virus B4 infected in african green monkey Vero cells assessed as protection against virus-induced cytopathogenicity after 2 days; format: functional, organism-based; conditions: Enterovirus B, 48 h
Influenza A virus [13] = assay: Antiviral activity against influenza A virus H1N1 infected in MDCK cells assessed as protection against virus-induced cytopathogenicity at 100 ug/ml after 2 days; format: functional, organism-based; outline: as §1
[14] = system: Vesicular stomatitis virus; assay: Antiviral activity against Vesicular stomatitis virus infected in human HEL cells assessed as protection against virus-induced cytopathogenicity after 2 days; format: functional, organism-based; conditions: 48 h
Coxsackievirus B4 [15] = assay: Antiviral activity against Coxsackie virus B4 infected in human HeLa cells assessed as protection against virus-induced cytopathogenicity after 2 days; format: functional, organism-based; conditions: Enterovirus B, 48 h
Punta Toro virus = assay: Antiviral activity against Punta Toro virus infected in african green monkey Vero cells assessed as protection against virus-induced cytopathogenicity after 2 days; format: functional, organism-based; conditions: 48 h
[16] = Cytotoxicity against MDCK cells assessed as minimum concentration required to cause microscopically detectable alteration after 2 days; format: cell-based, Canis lupus familiaris; conditions: dog, read-out: Activity
Human alphaherpesvirus 2 = assay: Antiviral activity against Herpes simplex virus-2 G infected in human HEL cells assessed as protection against virus-induced cytopathogenicity after 2 days; format: functional, organism-based; conditions: Human alphaherpesvirus 2, strain G, 48 h
[17] = Cytotoxicity against cat CRFK cells by MTS assay; format: cell-based, Felis catus
Outline: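 In uninfected CRFK cells, the 50% cytotoxic concentration was derived from cell viability measured by the colorimetric formazan-based MTS assay.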

Sindbis virus = assay: Antiviral activity against Sindbis virus infected in african green monkey Vero cells assessed as protection against virus-induced cytopathogenicity after 2 days; format: functional, organism-based; conditions: 48 h
MDCK = assay: Cytotoxicity against MDCK cells by MTS assay; format: cell-based, Canis lupus familiaris; conditions: dog, mdck
Outline: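 In Madin Darby canine kidney cells, the 50% cytotoxic concentration was derived from cell viability measured by the colorimetric formazan-based MTS assay.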

Human alphaherpesvirus 1 [18] = assay: Antiviral activity against Herpes simplex virus-1 KOS infected in human HEL cells assessed as protection against virus-induced cytopathogenicity after 2 days; format: functional, organism-based; conditions: Human alphaherpesvirus 1, KOS, 48 h
[19] = system: Feline infectious peritonitis virus; assay: Antiviral activity against Feline coronavirus FIPV infected in cat CRFK cells assessed as protection against virus-induced cytopathogenicity after 2 days by MTS assay; format: functional, cell-based; conditions: Alphacoronavirus 1, CRFK, 48 h
[20] = system: Respiratory syncytial virus; assay: Antiviral activity against Respiratory syncytial virus infected in human HeLa cells assessed as protection against virus-induced cytopathogenicity after 2 days; format: functional, organism-based; conditions: 48 h

| SMILES | EC50 (Human respirovirus 3) [µg/mL] | EC50 [1] [µg/mL] | MCC at 48 h [2] [µg/mL] | EC50 (Influenza B virus [3]) | EC50 (Influenza A virus [4]) | EC50 (Human alphaherpesvirus 1 [5]) [µg/mL] | EC50 (Influenza A virus [6]) | MCC at 48 h [7] [µg/mL] | MCC at 48 h [8] [µg/mL] | EC50 (Influenza B virus [9]) | EC50 (Influenza A virus [10]) | EC50 (Felid alphaherpesvirus 1) [µg/mL] | EC50 [11] [µg/mL] | EC50 (Coxsackievirus B4 [12]) [µg/mL] | EC50 (Influenza A virus [13]) | EC50 [14] [µg/mL] | EC50 (Coxsackievirus B4 [15]) [µg/mL] | EC50 (Punta Toro virus) [µg/mL] | EC50 (Human alphaherpesvirus 2) [µg/mL] | EC50 [19] [µg/mL] | also measured |
| --- | --- | --- | --- | --- | --- | --- | --- | --- | --- | --- | --- | --- | --- | --- | --- | --- | --- | --- | --- | --- | --- |
| C/C(=N\n1c(-c2ccccc2)nc2ccccc2c1=O)c1ccc(Cl)cc1 | > 20 | > 20 | 100 | Not Active | Not Active | > 20 | Not Active | 100 | 100 | Not Active | Not Active | > 100 | > 20 | > 20 | Not Active | – | – | – | – | – | – |
| CN(C)c1ccc(/C=N/n2c(-c3ccccc3)nc3ccccc3c2=O)cc1 | > 20 | > 20 | – | Not Active | Not Active | > 20 | Not Active | – | – | Not Active | Not Active | > 100 | – | – | Not Active | > 20 | > 20 | – | – | – | – |
| C/C(=N\n1c(-c2ccccc2)nc2ccccc2c1=O)c1ccc(O)cc1 | > 100 | > 100 | > 100 | Not Active | Not Active | > 100 | Not Active | 100 | > 100 | Not Active | Not Active | > 100 | > 100 | > 100 | Not Active | > 100 | > 100 | > 100 | > 100 | > 100 | MCC at 48 h [16]: > 100 µg/mL; CC50 ([17]; crfk): > 100 µg/mL; EC50 (Sindbis virus): > 100 µg/mL; CC50 (MDCK): > 100 µg/mL; EC50 (Human alphaherpesvirus 1 [18]): > 100 µg/mL; EC50 [20]: > 100 µg/mL |
| COc1ccc(/C=N/n2c(-c3ccccc3)nc3ccccc3c2=O)cc1O | > 20 | > 20 | 100 | Not Active | Not Active | > 20 | Not Active | 100 | 20 | Not Active | Not Active | > 20 | > 4 | > 20 | Not Active | > 20 | > 4 | > 20 | > 20 | > 20 | MCC at 48 h [16]: 20 µg/mL; CC50 ([17]; crfk): 42.7 µg/mL (≈ 115 µM); EC50 (Sindbis virus): > 20 µg/mL; CC50 (MDCK): 47.4 µg/mL (≈ 128 µM); EC50 (Human alphaherpesvirus 1 [18]): > 20 µg/mL; EC50 [20]: > 4 µg/mL |
| Nc1ncnc2c1ncn2C[C@H](O)CO [(S)-DHPA] | > 250 | > 250 | – | – | – | – | – | > 250 | > 250 | – | – | – | > 250 | > 250 | – | – | > 250 | > 250 | – | – | EC50 (Sindbis virus): > 250 µg/mL; EC50 [20]: > 250 µg/mL |
| CC(=O)N[C@H]1[C@H](OOP(=O)(O)OP(=O)(O)OC[C@H]2O[C@@H](n3ccc(=O)[nH]c3=O)[C@H](O)[C@@H]2O)O[C@H](CO)[C@@H](O)[C@@H]1O[C@](C)(OP(=O)(O)O)C(=O)O | – | – | – | – | – | – | – | – | – | – | – | 53.1 (≈ 67.1 µM) | – | – | – | – | – | – | – | 11.7 (≈ 14.8 µM) | CC50 ([17]; CRFK cells, read-out: CC50): > 100 µg/mL |
| Nc1nc2c(ncn2COC(CO)CO)c(=O)[nH]1 [GANCICLOVIR] | – | – | > 100 | – | – | 2 (≈ 7.84 µM) | – | – | – | – | – | 0.8 (≈ 3.13 µM) | – | – | – | > 100 | – | – | 0.07 (≈ 0.274 µM) | > 100 | CC50 ([17]; CRFK cells, read-out: CC50): > 100 µg/mL; EC50 (Human alphaherpesvirus 1 [18]): 0.05 µg/mL (≈ 0.196 µM) |
